Data set [1] concerns PBMC. Put plainly: Drug level in human PBMC per 10^6 cells at 10 uM after 4 hrs. The data set is classed as ADME, cell-based. In a few lines: (§1)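 CEM cells or PBM cells stimulated 3 days with PHA, 2 x 10^6 cells per time point, were given 10 µM [3H]DFC or [3H]3TC for 4 h. Cells were washed three times in cold PBS and counted, with viability checked by trypan blue. Metabolites were extracted overnight in 60% methanol and resolved by ion-pair C18 HPLC (ammonium acetate/TBAP pH 7.0, 0–50% methanol), then radioactivity was counted. LOD was about 0.01 pmol/10^6 cells.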

The subject of data set [2] is CCRF-CEM. As to the kind of experiment: Drug level in human CEM cells per 10^6 cells at 10 uM after 4 hrs. The data set is classed as ADME, cell-based. In a few lines: as §1
The test system of data set [3] is CCRF-CEM. As to the kind of experiment: Reduction in Lamivudine metabolite level in human CEM cells at 33.3 uM. The data set is classed as functional. Also noted: scale not given: the % may be the effect or the level left. In a few lines:
(§2)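 CEM or PHA-stimulated primary human PBM cells (2 x 10^6 per point) given 10 µM [3H]3TC plus unlabeled competitor at 1, 33.3 or 100 µM for 4 h, in triplicate; cells washed in cold PBS, extracted overnight in 60% methanol; metabolites separated by ion-pairing reverse-phase C18 HPLC (ammonium acetate/TBAP pH 7.0, methanol gradient); radioactivity counted; detection limit about 0.01 pmol/10^6 cells.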

Data set [4] has as its system CCRF-CEM. Put plainly: Reduction in Lamivudine diphosphate choline level in human CEM cells. The data set is classed as functional, cell-based. In a few lines:
(§3)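 Competition assay in triplicate in CEM and PHA-stimulated PBM cells (2 x 10^6 per point). Cells received 10 µM [3H]3TC plus unlabeled DFC, or 10 µM [3H]DFC plus unlabeled 3TC, with the unlabeled drug at 1, 33.3 or 100 µM, for 4 h. After cold-PBS washes, 60% methanol extracts were separated by ion-pair reverse-phase HPLC. Labeled metabolites, including TP and DP-choline, were quantified by scintillation counting against radiolabel alone.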

In data set [5] the test system is Human immunodeficiency virus 1. As to the kind of experiment: Antiviral activity against HIV1 LAI in human PBM cells. The data set is classed as functional, organism-based. The note with it: Human immunodeficiency virus 1, LAI, PBMC. In a few lines:
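HIV-1 LAI added to PHA-stimulated (3-day) primary human PBM cells 1 h before drugs; medium with recombinant IL-2 (26.5 units/ml); drugs alone or combined at fixed ratios (10:1, 3:1, 25:1, 100:1); 5 days culture; supernatant virus pelleted by centrifugation, RT activity measured radiometrically; combination index with confidence intervals by computer algorithm.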

The subject of data set [6] is CCRF-CEM. As to the kind of experiment: Reduction of Lamivudine triphosphate level at 100 uM in human CEM cells. The data set is classed as functional. Also noted: scale not given: the % may be the effect or the level left. An outline of the steps: as §2
The subject of data set [7] is CCRF-CEM. Put plainly: Reduction in Lamivudine metabolite level in human CEM cells at 100 uM. The data set is classed as functional. Also on record: scale not given: the % may be the effect or the level left. An outline of the steps: as §2
Data set [8] relates to PBMC. Put plainly: Reduction of Lamivudine triphosphate level at 100 uM in human PBMC. The data set is classed as functional. Also noted: scale not given: the % may be the effect or the level left. In a few lines:
as §2

Data set [9] concerns CCRF-CEM. As to the kind of experiment: Reduction in Lamivudine metabolite level in human CEM cells at 1 uM. The data set is classed as functional, cell-based. In a few lines:
as §3

Data set [10] relates to CCRF-CEM. Put plainly: Reduction in [3H]dexelvucitabine triphosphate in human CEM cells per 10^6 cells at 33.3 uM. The format is functional. In a few lines:
(§4)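 CEM or PHA-stimulated primary human PBM cells (2 x 10^6 per point) given 10 µM [3H]DFC plus unlabeled 3TC at 1, 33.3 or 100 µM for 4 h, in triplicate; 60% methanol extracts resolved by ion-pairing reverse-phase C18 HPLC; metabolites (TP, DP-choline) quantified by scintillation counting as pmol/10^6 cells.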

Data set [11] deals with PBMC. Put plainly: Reduction in dexelvucitabine diphosphate choline level in PHA-stimulated human PBMC at 1 uM. The data set is classed as functional, cell-based. In a few lines:
as §3

Data set [12] deals with CCRF-CEM. Put plainly: (§5) Reduction in dexelvucitabine diphosphate choline level in human CEM cells at 1 uM. Also on record: scale not given: the % may be the effect or the level left. The format is functional. In a few lines:
as §4

The test system of data set [13] is CCRF-CEM. Put plainly: Reduction in dexelvucitabine diphosphate choline level in human CEM cells at 100 uM. The data set is classed as functional. Also on record: scale not given: the % may be the effect or the level left. In a few lines: as §4
For data set [14], the system named is PBMC. As to the kind of experiment: Reduction in dexelvucitabine diphosphate choline level in human PBMC at 1 uM. The data set is classed as functional. Also noted: scale not given: the % may be the effect or the level left. An outline of the steps:
as §4

The test system of data set [15] is CCRF-CEM. As to the kind of experiment: Reduction in [3H]dexelvucitabine triphosphate in human CEM cells per 10^6 cells at 100 uM. The data set is classed as functional. An outline of the steps:
as §4

In data set [16] the test system is CCRF-CEM. As to the kind of experiment: Reduction in dexelvucitabine diphosphate choline level in human CEM cells at 33.3 uM. The format is functional. Also on record: scale not given: the % may be the effect or the level left. An outline of the steps:
as §4

Data set [17] deals with PBMC. As to the kind of experiment: Reduction in dexelvucitabine diphosphate choline level in human PBMC at 33.3 uM. The data set is classed as functional. Also noted: scale not given: the % may be the effect or the level left. An outline of the steps: as §4
Data set [18] concerns CCRF-CEM. As to the kind of experiment: Reduction in [3H]dexelvucitabine triphosphate in human CEM cells at 1 uM. The data set is classed as functional, cell-based. In a few lines: as §3
In data set [19] the test system is PBMC. As to the kind of experiment: Reduction in dexelvucitabine diphosphate choline level in human PBMC at 100 uM. The data set is classed as functional. Also noted: scale not given: the % may be the effect or the level left. An outline of the steps:
as §4

In data set [20] the test system is CCRF-CEM. The description is as §5. The format is functional. Also noted: scale not given: the % may be the effect or the level left. An outline of the steps:
as §4
This is another data set of the same source.

Calls of active or inactive are those of the source. The rule behind the calls is not given here.

A word on the EC50: it is the concentration needed to bring the measured effect to its halfway point. As usually defined, the EC90 is the concentration needed for an effect of 90%.

On to `Nc1ccn([C@@H]2CS[C@H](COP(=O)(O)OP(=O)(O)OP(=O)(O)O)O2)c(=O)n1` [LAMIVUDINE TRIPHOSPHATE], for which the Drug uptake in data set [1] is recorded as 2.01 pmol; in data set [2], 5.7 pmol.
Take `Nc1nc(=O)n([C@H]2C=C[C@@H](CO)O2)cc1F` [DEXELVUCITABINE]: the Activity in data set [3] is 10%; in data set [6], 25%; in data set [7], 13%; in data set [8], 46%. The outcome in data set [4] and in data set [9] was inactive. The same molecule returned an EC50 in data set [5] of 0.075 µM. The molecule also had a 90% effect concentration (EC90) in [5] of 0.23 µM.
Regarding `Nc1ccn([C@@H]2CS[C@H](CO)O2)c(=O)n1` (single isomer, unassigned) [LAMIVUDINE], the Activity in [10] worked out at 0.67 pmol; in data set [12], 74%; in [13], 92%; in [14], 48%; in data set [15], 0.41 pmol; in [16] it was 83%. The Activity in data set [17] is given as 83%; in data set [19] it was 92%; in [20] it was 74%. For the same molecule, the result in data set [11] was Active. The molecule further had a concentration giving a half-maximal response (EC50) in [5] of 0.026 µM. Also, the concentration for an effect of 90% (EC90) in [5] was determined as 0.12 µM. In addition, the outcome in data set [18] was inactive.

Values taken from ChEMBL document CHEMBL1143843, “Antiviral and cellular metabolism interactions between Dexelvucitabine and lamivudine” (Antimicrob Agents Chemother, 2007).
